Experimental data: ChEMBL document CHEMBL3091379, “A selective mitochondrial-targeted chlorambucil with remarkable cytotoxicity in breast and pancreatic cancers” (J Med Chem, 2013)
Active and inactive are the calls of the source. The rule behind the calls is not given here.

Columns and labels:
MCF7 [1] = experiment: Cytotoxicity against human MCF7 cells after 72 hrs by MTT assay; format: functional, cell-based; details: MCF7, 72 h
Outline: (§1)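 Cells seeded at 4 × 10^3 per well, adhered overnight, then exposed continuously for 72 h. Media refreshed, MTT added to 0.3 mg/mL final, 4 h at 37 °C. Formazan dissolved in DMSO and read at 570 nm. IC50 taken from log concentration vs % nonviable cells; triplicate wells. Rho θ lines grown with 50 μg/mL uridine.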

[2] = Cell cycle arrest in human MIAPaCa2 cells assessed as accumulation at G2/M phase at 20 uM after 24 to 48 hrs by flow cytometry; format: functional, cell-based; details: MIA PaCa-2
Outline: (§2)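 Cells in 6-well dishes exposed to 2 or 20 μM for 0−72 h, trypsinized, PBS-washed, fixed and permeabilized in 70% ethanol. Stained with 10 μg/mL propidium iodide plus 100 μg/mL RNase A. DNA content read by flow cytometry with 488 nm excitation and 575/26 nm bandpass.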

MIA PaCa-2 [3] = experiment: Induction of nuclear DNA damage in human MIAPaCa2 cells assessed as increase in gammaH2A.X expression at 75 uM by Western blotting analysis; format: functional, cell-based; details: TDE = time-dependent effect
MDA-MB-231 [4] = experiment: Cytotoxicity against mitochondrial DNA-deficient human MDA-MB-231 rho theta-W02 cells after 72 hrs by MTT assay; format: functional, cell-based; details: MDA-MB-231, 72 h; outline: as §1
[5] = Cytotoxicity against human CAMA1 cells after 72 hrs by MTT assay; format: functional, cell-based; details: CAMA-1, 72 h; outline: as §1
MDA-MB-435 [6] = experiment: Cytotoxicity against wild type human MDA-MB-435 cells after 72 hrs by MTT assay; format: functional, cell-based; details: MDA-MB-435, 72 h; outline: as §1
[7] = Cytotoxicity against human Hs578T cells after 72 hrs by MTT assay; format: functional, cell-based; details: Hs-578T; outline: as §1
MIA PaCa-2 [8] = experiment: Induction of nuclear DNA damage in human MIAPaCa2 cells assessed as increase in gammaH2A.X expression after 24 hrs by Western blotting analysis in presence of NAC relative to control; format: functional
MDA-MB-468 [9] = experiment: Cytotoxicity against human MDA-MB-468 cells after 72 hrs by MTT assay in presence of NAC; format: functional, cell-based; details: MDA-MB-468, 72 h
[10] = Cytotoxicity against human MIAPaCa2 cells after 72 hrs by MTT assay; format: functional, cell-based; details: MIA PaCa-2, 72 h; outline: as §1
[11] = Cell cycle arrest in human MIAPaCa2 cells assessed as increase of […] cells at 20 uM after 24 to 72 hrs by flow cytometry; format: functional, cell-based; details: MIA PaCa-2; outline: as §2
[12] = Cytotoxicity against human SKBR3 cells after 72 hrs by MTT assay; format: functional, cell-based; details: SK-BR-3, 72 h; outline: as §1
BT-474 [13] = experiment: Cytotoxicity against human BT474 cells after 72 hrs by MTT assay; format: functional, cell-based; details: BT-474, 72 h
MDA-MB-468 [14] = experiment: Induction of nuclear DNA damage in human MDA-MB-468 cells assessed as increase in gammaH2A.X expression at 20 uM by Western blotting analysis; format: functional, cell-based; details: TDE = time-dependent effect
MDA-MB-231 [15] = experiment: Cytotoxicity against wild type human MDA-MB-231 cells after 72 hrs by MTT assay; format: functional, cell-based; details: MDA-MB-231, 72 h; outline: as §1
MDA-MB-435 [16] = experiment: Cytotoxicity against mitochondrial DNA-deficient human MDA-MB-435 rho theta-W01 cells after 72 hrs by MTT assay; format: functional, cell-based; details: MDA-MB-435, 72 h; outline: as §1
MIA PaCa-2 [17] = experiment: Induction of nuclear DNA damage in human MIAPaCa2 cells assessed as increase in gammaH2A.X expression after 24 hrs by Western blotting analysis relative to control; format: functional
[18] = Antitumor activity against human MIAPaCa2 cells xenografted in athymic nude mouse assessed as inhibition of tumor growth at 10 mg/kg, ip administered 5 times a week for 36 days; format: functional; details: MIA PaCa-2, ip, 864 h, route intraperitoneal, read-out: TGI
Outline: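 Established subcutaneous xenografts (2 × 10^6 cells in 1:1 matrigel–basal DMEM, right rear flank) in 4−6 week old mice; randomized at ~100 mm3, n = 6 per group. Dosed ip 10 mg/kg five times weekly; DMSO stock diluted in saline or sesame oil. Caliper volume V = d2 × D/2. Unpaired Student's t-test vs vehicle at day 36.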

BT-549 [19] = experiment: Cytotoxicity against human BT549 cells after 72 hrs by MTT assay; format: functional, cell-based; details: BT-549, 72 h; outline: as §1
[20] = Cytotoxicity against human BxPC3 cells after 72 hrs by MTT assay; format: functional, cell-based; details: BXPC-3, 72 h; outline: as §1
MDA-MB-468 [21] = experiment: Cytotoxicity against human MDA-MB-468 cells after 72 hrs by MTT assay; format: functional, cell-based; details: MDA-MB-468, 72 h; outline: as §1
MDA-MB-435 [22] = experiment: Cytotoxicity against mitochondrial DNA-deficient human MDA-MB-435 rho theta-W02 cells after 72 hrs by MTT assay; format: functional, cell-based; details: MDA-MB-435, 72 h; outline: as §1
MDA-MB-435 [23] = experiment: Ratio of IC50 for mitochondrial DNA-deficient human MDA-MB-435 rho theta-W02 cells to IC50 for wild type human MDA-MB-435 cells; format: functional
[24] = Drug uptake in cytoplasm of human MIAPaCa2 cells at 10 uM after 18 hrs using […] staining by laser-scanning confocal microscopy; format: ADME, cell-based; details: mia paca-2, 18 h
Outline: (§3)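 Cells on glass coverslips, adhered overnight, exposed 18 h at 10 μM. Fixed in 3.7% formaldehyde 15 min at RT, permeabilized in ice-cold acetone 5 min at −20 °C, blocked in 1% BSA/PBS. Anti-TPP antisera and anti-complex I antibody (1:1000) overnight at 4 °C, then Cy5/Cy3 secondaries (1:200) 2 h. Imaged by scanning confocal microscopy.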

BT-474 [25] = experiment: Sensitivity ratio of chlorambucil IC50 to compound IC50 for human BT474 cells; format: functional
MDA-MB-468 [26] = experiment: Sensitivity ratio of chlorambucil IC50 to compound IC50 for human MDA-MB-468 cells; format: functional
MDA-MB-435 [27] = experiment: Ratio of IC50 for mitochondrial DNA-deficient human MDA-MB-435 rho theta-W01 cells to IC50 for wild type human MDA-MB-435 cells; format: functional
Hs-578T = experiment: Sensitivity ratio of chlorambucil IC50 to compound IC50 for human Hs 578T cells; format: functional
MDA-MB-468 [28] = experiment: Induction of nuclear DNA damage in human MDA-MB-468 cells assessed as increase in gammaH2A.X expression at 2 uM by Western blotting analysis; format: functional, cell-based; details: TDE = time-dependent effect
BXPC-3 = experiment: Sensitivity ratio of chlorambucil IC50 to compound IC50 for human BxPC3 cells; format: functional
BT-549 [29] = experiment: Sensitivity ratio of chlorambucil IC50 to compound IC50 for human BT549 cells; format: functional
MIA PaCa-2 [30] = experiment: Induction of nuclear DNA damage in human MIAPaCa2 cells assessed as increase in gammaH2A.X expression at 2 uM by Western blotting analysis; format: functional, cell-based; details: TDE = time-dependent effect
[31] = Drug uptake in mitochondria of human MIAPaCa2 cells at 10 uM after 18 hrs using […] staining by laser-scanning confocal microscopy; format: ADME; details: mia paca-2, 18 h; outline: as §3
CAMA-1 = experiment: Sensitivity ratio of chlorambucil IC50 to compound IC50 for human CAMA1 cells; format: functional
SK-BR-3 = experiment: Sensitivity ratio of chlorambucil IC50 to compound IC50 for human SKBR3 cells; format: functional
[32] = Cell cycle arrest in human MIAPaCa2 cells assessed as increase of […] cells at 2 uM after 24 to 72 hrs by flow cytometry; format: functional, cell-based; details: MIA PaCa-2; outline: as §2
MIA PaCa-2 [33] = experiment: Induction of nuclear DNA damage in human MIAPaCa2 cells assessed as increase in gammaH2A.X expression after 5 to 24 hrs by Western blotting analysis; format: functional, cell-based
MDA-MB-435 [34] = experiment: Sensitivity ratio of chlorambucil IC50 to compound IC50 for wild type human MDA-MB-435 cells; format: functional
[35] = Cell cycle arrest in human MIAPaCa2 cells assessed as accumulation at S phase at 2 uM after 24 hrs by flow cytometry; format: functional, cell-based; details: MIA PaCa-2; outline: as §2
MDA-MB-231 [36] = experiment: Sensitivity ratio of chlorambucil IC50 to compound IC50 for human MDA-MB-231 cells; format: functional
MCF7 [37] = experiment: Sensitivity ratio of chlorambucil IC50 to compound IC50 for human MCF7 cells; format: functional
[38] = Cell cycle arrest in human MIAPaCa2 cells assessed as accumulation at G2/M phase at 2 uM after 24 to 48 hrs by flow cytometry; format: functional, cell-based; details: MIA PaCa-2; outline: as §2
MDA-MB-231 [39] = experiment: Ratio of IC50 for mitochondrial DNA-deficient human MDA-MB-231 rho theta-W02 cells to IC50 for wild type human […]; format: functional
MIA PaCa-2 [40] = experiment: Sensitivity ratio of chlorambucil IC50 to compound IC50 for human MIAPaCa2 cells; format: functional
MDA-MB-468 [41] = experiment: Induction of nuclear DNA damage in human MDA-MB-468 cells assessed as increase in gammaH2A.X expression after 5 to 24 hrs by Western blotting analysis; format: functional, cell-based
[42] = Drug uptake in nucleus of human MIAPaCa2 cells at 10 uM after 18 hrs using […] staining by laser-scanning confocal microscopy; format: ADME, cell-based; details: mia paca-2, 18 h; outline: as §3

Compound: O=C(CCCc1ccc(N(CCCl)CCCl)cc1)NCCC[P+](C1CCCCC1)(C1CCCCC1)C1CCCCC1
- IC50 (MCF7 [1]): 40 µM

Compound: O=C(O)CCCc1ccc(N(CCCl)CCCl)cc1 [CHLORAMBUCIL]
- Activity [2]: Active
- Activity (MIA PaCa-2 [3]): tde
- IC50 (MDA-MB-231 [4]): > 200 µM
- IC50 [5]: 192 µM
- IC50 (MDA-MB-435 [6]): 150 µM
- IC50 [7]: 162 µM
- fold change (FC) (MIA PaCa-2 [8]): 2.6
- IC50 (MDA-MB-468 [9]): 67.5 µM
- IC50 [10]: 78.3 µM
- Activity [11]: Active
- IC50 [12]: 248 µM
- IC50 (BT-474 [13]): 238 µM
- Activity (MDA-MB-468 [14]): tde
- IC50 (MCF7 [1]): 73.3 µM
- IC50 (MDA-MB-231 [15]): > 200 µM
- IC50 (MDA-MB-435 [16]): > 200 µM
- fold change (FC) (MIA PaCa-2 [17]): 2.5
- inhibition in vivo at 10 mg/kg [18]: 61.5%
- IC50 (BT-549 [19]): > 200 µM
- IC50 [20]: > 100 µM
- IC50 (MDA-MB-468 [21]): 43.8 µM
- IC50 (MDA-MB-435 [22]): > 200 µM

Compound: O=C(CCCc1ccc(N(CCCl)CCCl)cc1)NCCC[P+](c1ccccc1)(c1ccccc1)c1ccccc1.O=C([O-])C(F)(F)F
- Ratio IC50 (MDA-MB-435 [23]): 11.7
- Drug uptake [24]: Active
- Ratio IC50 (BT-474 [25]): 36.5
- Ratio IC50 (MDA-MB-468 [26]): 25.8
- IC50 (MDA-MB-231 [4]): > 20 µM
- IC50 [5]: 2.4 µM
- IC50 (MDA-MB-435 [6]): 3 µM
- Ratio IC50 (MDA-MB-435 [27]): 5
- IC50 [7]: 11.4 µM
- fold change (FC) (MIA PaCa-2 [8]): 1.2
- Ratio IC50 (Hs-578T): 14.3
- Activity (MDA-MB-468 [28]): tde
- IC50 (MDA-MB-468 [9]): 0.6 µM
- Ratio IC50 (BXPC-3): >40
- Ratio IC50 (BT-549 [29]): 27.4
- IC50 [10]: 1.6 µM
- Activity (MIA PaCa-2 [30]): tde
- IC50 [12]: 5.7 µM
- Drug uptake [31]: Active
- Ratio IC50 (CAMA-1): 79.9
- Ratio IC50 (SK-BR-3): 43.4
- IC50 (BT-474 [13]): 6.5 µM
- IC50 (MDA-MB-231 [15]): 9.5 µM
- Activity [32]: Active
- IC50 (MDA-MB-435 [16]): 15 µM
- fold change (FC) (MIA PaCa-2 [17]): 2.9
- Activity (MIA PaCa-2 [33]): Dose-dependent effect
- Ratio IC50 (MDA-MB-435 [34]): 50
- inhibition in vivo at 10 mg/kg [18]: 45%
- Activity [35]: Active
- Ratio IC50 (MDA-MB-231 [36]): 54.8
- Ratio IC50 (MCF7 [37]): 7.7
- IC50 (BT-549 [19]): 7.3 µM
- Activity [38]: Active
- Ratio IC50 (MDA-MB-231 [39]): >2.1
- IC50 [20]: 2.5 µM
- Ratio IC50 (MIA PaCa-2 [40]): >40
- IC50 (MDA-MB-468 [21]): 1.7 µM
- IC50 (MDA-MB-435 [22]): 35 µM
- Activity (MDA-MB-468 [41]): Dose-dependent effect
- Drug uptake [42]: Not Active

Compound: CCCC[P+](CCCC)(CCCC)CCCNC(=O)CCCc1ccc(N(CCCl)CCCl)cc1
- IC50 (MCF7 [1]): 35 µM

Compound: O=C(CCCc1ccc(N(CCO)CCO)cc1)NCCC[P+](c1ccccc1)(c1ccccc1)c1ccccc1
- IC50 (MCF7 [1]): 80 µM
